Values belong to the compound of their own block, whether it stands above or below them.
Assays:
m^7GDP-bound eIF4E = m^7GDP-bound eIF4E (Homo sapiens, UniProt P06730); assay: SPR binding kinetics of peptides to immobilized eIF4E
[1] = Peptide helicity by CD spectroscopy; type: physicochemical
Procedure, shortened: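 Test peptides at 100 μM in 5 mM sodium phosphate, pH 7.4, equilibrated at 10, 15, 20, 25 and 30 °C. Spectra recorded from 180 to 260 nm: 0.1 nm step, 50 nm/s, five accumulations, 1 s response, 5 nm bandwidth, 0.1 cm path. α-Helical content calculated from previously reported equations. Triplicate analyses per peptide.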

[2] = SPR, 25 °C, 1.0 M versus 225 mM salt

m^7GDP-bound eIF4E, sequence (P06730 whole entry): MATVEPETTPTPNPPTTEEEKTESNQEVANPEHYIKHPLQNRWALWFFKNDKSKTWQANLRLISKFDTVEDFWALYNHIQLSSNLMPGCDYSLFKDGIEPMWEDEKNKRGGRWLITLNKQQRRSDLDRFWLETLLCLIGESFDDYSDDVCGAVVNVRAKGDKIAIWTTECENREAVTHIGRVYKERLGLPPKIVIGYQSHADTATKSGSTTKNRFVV

fold decrease in Kd with increasing salt concentration (m^7GDP-bound eIF4E; [2]): 4 fold
fold decrease in kd with increasing salt concentration (m^7GDP-bound eIF4E; [2]): 48 fold
kon (m^7GDP-bound eIF4E; pH 7.5, read-out: association rate ka): 2e+06 ± 100000 M⁻¹ s⁻¹
koff (m^7GDP-bound eIF4E; pH 7.5, read-out: dissociation rate kd): 0.123 ± 0.014 s⁻¹
Compound: Ac-KKRYSREQLLGL-NH2 [Linear sTIP-04]

Compound: CC(=O)N[C@@H](CCCCN)C(=O)N[C@@H](CCCCN)C(=O)N[C@@H](CCCNC(=N)N)C(=O)N[C@@H](Cc1ccc(O)cc1)C(=O)N[C@@H](CC(=O)O)C(=O)N[C@@H](CCCNC(=N)N)C(=O)N[C@@H](CCC(=O)O)C(=O)N[C@@H](Cc1ccccc1)C(=O)N[C@@H](CC(C)C)C(=O)N[C@@H](CC(C)C)C(=O)NCC(=O)N[C@@H](Cc1ccccc1)C(=O)N[C@@H](CCC(N)=O)C(=O)N[C@@H](Cc1ccccc1)C(N)=O [eIF4G]
kd with increasing salt concentration (m^7GDP-bound eIF4E; SPR, 25 °C, running buffer salt 225 to 1000 mM): 0.046 to 0.27 s⁻¹
kinetic advantage (ka) of eIF4G peptide over both 4E-BP1 peptides (m^7GDP-bound eIF4E; SPR, at most temperatures, particularly the higher ones): ~ 2 fold

helicity over the temperatures tested ([1]; 100 μM, 10 to 30 °C): 15–19%
helicity in the presence of TFE ([1]; 5 mM sodium phosphate buffer pH 7.4, 25 °C, 100 μM peptide, with 2,2,2-trifluoroethanol): 37%
Compound: CC[C@H](C)[C@H](NC(=O)[C@H](CCCNC(=N)N)NC(=O)[C@@H](NC(=O)CNC(C)=O)[C@@H](C)O)C(=O)N[C@H](C(=O)N[C@@H](Cc1ccc(O)cc1)C(=O)N[C@@H](CC(=O)O)C(=O)N[C@@H](CCCNC(=N)N)C(=O)N[C@@H](CCCCN)C(=O)N[C@@H](Cc1ccccc1)C(=O)N[C@@H](CC(C)C)C(=O)N[C@@H](CCSC)C(=O)N[C@@H](CCC(=O)O)C(=O)N[C@@H](CS)C(=O)N[C@@H](CCCNC(=N)N)C(=O)N[C@@H](CC(N)=O)C(N)=O)[C@@H](C)CC [4E-BP1]
